This is an account of results in ChEMBL document CHEMBL1156347, “Immunomodulatory constituents from an Ascomycete, Eupenicillium crustaceum, and revised absolute structure of macrophorin D” (J Nat Prod, 2001).

Usually IC50 stands for the concentration at which inhibition is half-maximal.

Assay [1] is described as follows: Immunosuppressant activity in mouse T cells assessed as inhibition of concanavalin A-induced cell proliferation. It is filed as functional, cell-based. In outline:
(§1)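 Splenic lymphocytes from male BALB/c mice aged 7-11 weeks, stimulated with concanavalin A (T cells) or LPS (B cells). Proliferation read as formation of MTT-formazan from exogenous MTT in the lymphocytes. Seven concentrations tested, each point the mean of 3 experiments. IC50 read from the concentration-versus-proliferation curve.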

A short description of assay [2]: Immunosuppressant activity in mouse B cells assessed as inhibition of LPS-induced cell proliferation. Type of assay: functional, cell-based. In outline: as §1
A further assay has as its system T-cell. Briefly: Ratio of IC50 for mouse T cells proliferation to IC50 for mouse B cells proliferation. Type of assay: functional.

Converted amounts (≈) assume the structure as drawn.

As to `C=C1CC[C@H]2C(C)(C)CCC[C@]2(C)[C@H]1C[C@@]12O[C@@H]1C(=O)C(CO)=CC2=O`, the IC50 amounted to 0.5 µg/mL (≈ 1.39 µM) in assay [1] and 0.25 µg/mL (≈ 0.697 µM) in assay [2]. Moreover, the “Ratio IC50” value in the assay on T-cell amounted to 2.

In the case of `C=CC[C@@H]1/C=C(\C)C[C@H](C)C[C@H](OC)[C@H]2O[C@@](O)(C(=O)C(=O)N3CCCC[C@H]3C(=O)O[C@H](/C(C)=C/[C@@H]3CC[C@@H](O)[C@H](OC)C3)[C@H](C)[C@@H](O)CC1=O)[C@H](C)C[C@@H]2OC` [TACROLIMUS ANHYDROUS], the results for the IC50 in assay [1] and in assay [2] were 1.5e-05 µg/mL (≈ 1.87e-05 µM) and 0.0016 µg/mL (≈ 0.00199 µM), respectively.

Take `Cn1cnc([N+](=O)[O-])c1Sc1ncnc2[nH]cnc12` [AZATHIOPRINE]: the IC50 in assay [1] and in assay [2] was 2.7 µg/mL (≈ 9.74 µM) each time.

As to `C=C1CC[C@H]2C(C)(C)CCC[C@]2(C)[C@H]1C[C@@]12O[C@@H]1C(=O)C(COC(=O)C[C@@](C)(O)CC(=O)O)=CC2=O`, the IC50 amounted to 4.5 µg/mL (≈ 8.95 µM) in assay [1] and 2 µg/mL (≈ 3.98 µM) in assay [2]. Also, the “Ratio IC50” value in the assay on T-cell turned out to be 2.
